According to publication PMC11995438 (Bioorganic & medicinal chemistry, 2023):
Values after ≈ are worked out from the molar mass of the structure shown. “Also recorded” adds a separate entry of the source. *1 amine or outer side, *2 acyl side, *3 side chain or, on linkers, in order; H or OH if unused. Where a SMILES comes first, the peptide text is derived from it. [ ]: non-standard residue; d: D form. X1 = CN([C@H](C(=O)[*:2])[C@@H](O)C(N)=O)[*:1]; Pro(4S-Me) = C[C@@H]1CN[C@H](C(=O)O)C1; N(OH)Ala = C[C@H](NO)C(=O)O; Lac = C[C@H](O)C(=O)O; Dha = C=C(N)C(=O)O

What was measured:
[1] = Plasma protein binding by equilibrium dialysis, human plasma; type: in vitro ADME; conditions: for Plasma Protein Binding Human (%free): 2 μM, equilibrium dialysis 6 h, 37 °C
[2] = Plasma protein binding by equilibrium dialysis, mouse plasma; type: in vitro ADME; conditions: for Plasma Protein Binding Mouse (%free): 2 μM, equilibrium dialysis 6 h, 37 °C
CYP1A2 = target: T1, CYP1A2 (Homo sapiens, UniProt P05177); assay: P450 inhibition in human hepatic microsomes, CYP1A2; type: in vitro ADME; conditions: for Human P450 Inhibition 1A2 %Inh.: at 10 μM
T1 sequence (P05177 1-516): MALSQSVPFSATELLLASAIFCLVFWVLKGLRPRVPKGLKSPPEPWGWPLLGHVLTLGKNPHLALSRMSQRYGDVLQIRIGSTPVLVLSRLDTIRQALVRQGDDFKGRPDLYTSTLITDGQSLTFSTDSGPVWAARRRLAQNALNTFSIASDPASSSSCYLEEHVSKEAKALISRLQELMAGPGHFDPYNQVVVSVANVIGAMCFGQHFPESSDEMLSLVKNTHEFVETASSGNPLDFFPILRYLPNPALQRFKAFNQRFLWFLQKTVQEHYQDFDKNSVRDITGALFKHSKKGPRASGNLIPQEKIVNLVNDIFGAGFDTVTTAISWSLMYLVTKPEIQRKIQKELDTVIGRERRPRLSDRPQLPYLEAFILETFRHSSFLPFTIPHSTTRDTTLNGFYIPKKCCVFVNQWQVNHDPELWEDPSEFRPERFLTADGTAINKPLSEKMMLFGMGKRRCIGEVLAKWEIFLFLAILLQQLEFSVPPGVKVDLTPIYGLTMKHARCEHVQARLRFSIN

CYP3A4 [3] = target: T2, CYP3A4 (Homo sapiens, UniProt P08684); assay: in vitro; conditions: microsomes
CYP2D6 = CYP2D6 (Homo sapiens, UniProt P10635); assay: P450 inhibition in human hepatic microsomes, CYP2D6; type: in vitro ADME; conditions: for Human P450 Inhibition 2D6 %Inh.: at 10 μM
CYP2C9 = CYP2C9 (Homo sapiens, UniProt P11712); assay: P450 inhibition in human hepatic microsomes, CYP2C9; type: in vitro ADME; conditions: for Human P450 Inhibition 2C9 %Inh.: at 10 μM
[4] = target: T3, gatorbulin site of tubulin (Bos taurus, UniProt P81947+Q6B856); assay: Binding constants by MTC displacement; parameters: species or system calf; conditions: 10 μM tubulin plus 10 μM MTC, compound up to 100 μM
CYP3A4 [5] = target: T2, CYP3A4; assay: P450 inhibition in human hepatic microsomes, CYP3A4; conditions: at 10 μM
[6] = tested on: HeLa cervical cancer cells; assay: MTT viability assay, HeLa; type: cell-based; conditions: read-out: IC50 HeLa, 48 h
Procedure, shortened: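 HeLa cells grown in DMEM with 10 % FBS at 37 °C, 5 % CO₂. Seeded at 5000 cells/well, attached overnight, then exposed to a concentration series of test compound or 0.5 % DMSO. MTT read-out 48 h after treatment. IC50 by non-linear regression; mean ± SD, n = 3.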

[7] = tested on: SK-OV-3-MDR1-M6/6 cell line; conditions: cited from earlier work
[8] = target: T3, gatorbulin site of tubulin; conditions: cited from earlier work
[9] = tested on: SK-OV-3 ovarian cancer cells; assay: MTT viability assay, SK-OV-3; type: cell-based; conditions: for IC50: read-out: IC50 SK-OV-3, 48 h
β-tubulin = assay: Immunoblot analysis of β-tubulin levels in SK-OV-3 cells; type: cell-based; conditions: 16 h
Procedure, shortened: (§1)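 SK-OV-3 cells seeded at 2 × 10⁵/well and attached 24 h. Medium replaced, then ±1 h preincubation with 10 µM MG-132 before test compound or 0.5 % DMSO for 16 h. Whole-cell lysates normalised by BCA, run on 4–12 % SDS-PAGE, blotted to PVDF and detected by chemiluminescence. Densitometry of a representative blot, normalised to GAPDH and to DMSO without MG-132.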

PAMPA permeability = type: in vitro ADME; conditions: for Permeability-PAMPA Tested: 5 μM, pH 7.4, 5 hours; for Permeability-PAMPA Predicted level: predicted from PAMPA
[10] = Kinetic solubility in pH 7.4 phosphate buffered saline; type: physicochemical; conditions: 1% DMSO, 24 hours, top concentration 100 μM
[11] = target: human efflux transporter MDR1/P-gp (MDCK cells) (Homo sapiens, UniProt P08183); assay: MDCK-MDR1 permeability assay; conditions: for Permeability-MDCK-PgP Substrate?: P-gp substrate classification
α-tubulin = assay: Immunoblot analysis of α-tubulin levels in SK-OV-3 cells; type: cell-based; conditions: 16 h
Procedure, shortened: as §1

human MDR1/P-gp = human MDR1/P-gp (Homo sapiens, UniProt P08183); assay: MDCK-MDR1 permeability assay; conditions: dog, MDCK-MDR1, pH 7.4
[12] = Hepatic microsomal stability, human; type: in vitro ADME; conditions: liver microsomes, pH 7.4
[13] = Hepatic microsomal stability, mouse; type: in vitro ADME; conditions: liver microsomes, pH 7.4
[14] = human, liver microsomes, probe bufuralol, hydroxylation to 4'-hydroxybufuralol
[15] = human, liver microsomes, probe tolbutamide, hydroxylation to hydroxytolbutamide

NC(=O)N1c2ccccc2C=Cc2ccccc21 [Car, carbamazepine, reference compound]
fraction unbound at 6 h, 2 µM ([1]; human, plasma): 0.25 | fraction unbound at 6 h, 2 µM ([2]; mouse, plasma): 0.36

Cc1nc2c([nH]1)c(=O)n(C)c(=O)n2Cc1ccco1 [Fur, furafylline]
inhibition at 40 µM (CYP1A2; human, microsomes): 82% | inhibition at 40 µM (CYP3A4 [3]): < 10% | inhibition at 40 µM (CYP2D6; [14]): < 10% | inhibition at 40 µM (CYP2C9; [15]): < 10%

C=C1NC(=O)[C@H](C)N(O)C(=O)[C@H]([C@@H](O)C(N)=O)N(C)C(=O)[C@H](C)OC(=O)[C@@H]2C[C@H](C)CN2C1=O [GB1, Gatorbulin-1] (cyclo([Dha][Pro(4S-Me)][Lac][X1][N(OH)Ala]))
Kb (binding affinity, MTC) ([4]; listed as GB1 (1a)): 2.2 ± 0.7 × 10^6 M^−1 | Human P450 Inhibition 3A4 %Inh. (CYP3A4 [5]): < 10 %Inh. | Human P450 Inhibition 1A2 %Inh. (CYP1A2): 13 %Inh. | IC50 [6]: 0.59 µM | effectiveness in P-gp overexpressing cells versus parental line [7]: less effective | binding affinity reported previously [8]: 1.01e+06 M⁻¹ | concentration at which active ([9]; SK-OV-3 and HeLa cells, 48 h): submicromolar | IC50 [9]: 0.216 µM | depletion of β-tubulin (β-tubulin; 3.2 μM): 80% | preference for β-tubulin over α-tubulin depletion (β-tubulin): ~ 3 fold | Permeability-PAMPA Tested (PAMPA permeability): 4.5 10^−6 cm/s | Permeability-PAMPA Predicted level (PAMPA permeability): high | Human P450 Inhibition 2D6 %Inh. (CYP2D6): 11 %Inh. | Human P450 Inhibition 2C9 %Inh. (CYP2C9): < 10 %Inh. | Plasma Protein Binding Human (%free) [1]: 76 %free | Solubility Kinetic [10]: > 100 µM | Plasma Protein Binding Mouse (%free) [2]: 80 %free | Permeability-MDCK-PgP Mean Papp A to B ([11]; 2 μM, 90 minutes): 1.8 10^−6 cm/s | Permeability-MDCK-PgP Mean Papp B to A ([11]; 2 μM, 90 minutes): 1.6 10^−6 cm/s | Permeability-MDCK-PgP Substrate? [11]: not a P-gp substrate or is a poor P-gp substrate; also recorded: poor or non- | reduction of α-tubulin levels (α-tubulin; 10 μM): 80% | effect on α- and β-tubulin levels (α-tubulin; without MG132): induced a reduction of both α- and β-tubulin levels

CC(=O)N1CCN(c2ccc(OCC3COC(Cn4ccnc4)(c4ccc(Cl)cc4Cl)O3)cc2)CC1 (centres unmarked) [Ket, ketoconazole]
inhibition at 1 µM (CYP1A2; human, liver microsomes): 13% | inhibition at 1 µM (CYP2C9; [15]): 39%

CC(C)(C)NCC(O)COc1cccc2c1CC(O)C(O)C2 (centres unmarked) [Nad, nadolol]
Papp A→B at 90 min, 2 µM (human MDR1/P-gp): 1.9 ×10⁻⁶ cm/s | Papp B→A at 90 min, 2 µM (human MDR1/P-gp): 1.5 ×10⁻⁶ cm/s | efflux ratio at 90 min, 2 µM (human MDR1/P-gp): 0.8 | Permeability-MDCK-PgP Substrate? [11]: poor or non-

CC(=O)O[C@H]1C(=O)[C@@]2(C)[C@H]([C@H](OC(=O)c3ccccc3)[C@]3(O)C[C@H](OC(=O)[C@H](O)[C@@H](NC(=O)c4ccccc4)c4ccccc4)C(C)=C1C3(C)C)[C@]1(OC(C)=O)CO[C@@H]1C[C@@H]2O [Pac, paclitaxel, reference compound]
Solubility Kinetic [10]: 1.3 µM (≈ 1.11 µg/mL)

CC(C)NCC(O)COc1cccc2ccccc12 (centres unmarked) [Pro, propranolol, reference compound]
Papp at 5 h, 5 µM (PAMPA permeability; PAMPA, pH 7.4): 5.7 ×10⁻⁶ cm/s | Permeability-PAMPA Predicted level (PAMPA permeability): high

C=C[C@H]1C[N@@]2CC[C@H]1C[C@@H]2[C@@H](O)c1ccnc2ccc(OC)cc12 [Qui, quinidine]
inhibition at 10 µM (CYP1A2; human, liver microsomes): < 10% | inhibition at 10 µM (CYP2C9; [15]): < 10% | Papp A→B at 90 min, 2 µM (human MDR1/P-gp): 1.6 ×10⁻⁶ cm/s | Papp B→A at 90 min, 2 µM (human MDR1/P-gp): 11.1 ×10⁻⁶ cm/s

CNC(=C[N+](=O)[O-])NCCSCc1ccc(CN(C)C)o1 [Ran, ranitidine, reference compound]
Permeability-PAMPA Predicted level (PAMPA permeability): low

Nc1ccc(S(=O)(=O)Nc2ccnn2-c2ccccc2)cc1 [Sul, sulfaphenazole, reference compound]
inhibition at 10 µM (CYP1A2; human, liver microsomes): < 10% | inhibition at 10 µM (CYP2D6; [14]): < 10%

CCN(CC)CCNC(=O)c1c(C)[nH]c(/C=C2\C(=O)Nc3ccc(F)cc32)c1C [Sun, sunitinib]
half-life at 1 µM [12]: 34.5 min | half-life at 1 µM [13]: 13.5 min

COc1cc([C@@H]2c3cc4c(cc3[C@H](O)[C@H]3COC(=O)[C@H]23)OCO4)cc(OC)c1OC [podophyllotoxin, reference compound]
Kb (binding affinity, MTC) [4]: 1.5e+07 M⁻¹

gatorbulin-2 [GB2]
MTC displacement [4]: no MTC displacement | Human P450 Inhibition 3A4 %Inh. (CYP3A4 [5]): < 10 %Inh. | Human P450 Inhibition 1A2 %Inh. (CYP1A2): < 10 %Inh. | IC50 [6]: > 100 µM | IC50 [9]: > 100 µM | Permeability-PAMPA Tested (PAMPA permeability): 8.2 10^−6 cm/s | Permeability-PAMPA Predicted level (PAMPA permeability): high | Human P450 Inhibition 2D6 %Inh. (CYP2D6): < 10 %Inh. | Human P450 Inhibition 2C9 %Inh. (CYP2C9): 18 %Inh. | Plasma Protein Binding Human (%free) [1]: 60 %free | Solubility Kinetic [10]: > 100 µM | Plasma Protein Binding Mouse (%free) [2]: 88 %free
